The subject of series [1] is Human immunodeficiency virus 1. The series is described as follows: Antiviral activity against HIV1 3B infected in human MT4 cells assessed as reduction in virus-induced cytopathic effect after 5 days by MTT assay. The class given is functional, organism-based. The settings on record: Human immunodeficiency virus 1, 3B, MT4, 120 h. Put shortly:
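MT-4 cells at 6 × 10⁵ cells/mL infected with HIV-1 IIIB stock at 100-300 CCID50. Test compounds added as serial five-fold dilutions in triplicate wells. Viability of infected cells read spectrophotometrically by MTT 5 days after infection. Values are the mean ± SD of at least two parallel tests.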
(In general: Cytopathic effects are the visible damage that an infection or toxin causes in cultured cells.)

Series [2] in a line: Selectivity index, ratio of CC50 for mock-infected human MT4 cells to EC50 for HIV1 3B infected in human MT4 cells. The class given is toxicity, cell-based. Particulars: mock-infected MT4 cells and MT4 cells infected with HIV1 3B, read-out: Ratio CC50/EC50.
Series [3] concerns Human immunodeficiency virus 1. The series is described as follows: Antiviral activity against HIV1 RES056 expressing reverse transcriptase K103N + Y181C double mutant infected in human MT4 cells assessed as reduction in virus-induced cytopathic effect after 5 days by MTT assay. Particulars: Human immunodeficiency virus 1, RES056, MT4, 120 h. The class given is functional, organism-based. Put shortly:
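MT-4 cells resuspended at 6 × 10⁵ cells/mL, infected with HIV-1 RES056 stock at 100–300 CCID50, compound in serial five-fold dilutions in triplicate wells alongside mock-infected wells. Viability read by MTT after 5 days.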

A short description of series [4]: Selectivity index, ratio of CC50 for mock-infected human MT4 cells to EC50 for HIV1 RES056 expressing reverse transcriptase K103N + Y181C double mutant. The class given is toxicity, cell-based. Particulars: read-out: Ratio CC50/EC50.
Series [5] in a line: Lipophilicity, log P of the compound at pH 7.0 by HPLC method. The settings on record: buffer. The class given is physicochemical. In a few lines: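 Log P measured at pH 7 by HPLC, in duplicate.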
A short description of series [6]: Solubility in water at pH 7.0 after 2 hrs by HPLC-UV method. It is filed as physicochemical. Put shortly:
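DMSO stock spiked into purified water to 1% final DMSO. Shaken 2 h at 3000 rpm at room temperature, left 1 h, then filtered through a 0.22 membrane. Filtrate quantified by HPLC-UV on a C18 column (150 × 4.6 mm) with MeOH/water 85/15 at 1.0 mL/min. Measured at pH 7, in duplicate.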

For series [7], the target named is Human immunodeficiency virus type 1 reverse transcriptase (Human immunodeficiency virus 1, UniProt Q72547). The series is described as follows: Inhibition of HIV1 reverse transcriptase assessed as reduction in biotin-labeled dUTP incorporation into DNA after 1 hr using poly(A) x oligo(dT)15 template/primer hybrid, digoxigenin and biotin-labeled nucleotides. In a few lines:
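Recombinant HIV-1 RT, colorimetric ELISA kit. Poly(A)·oligo(dT)15 template/primer with biotin- and DIG-labelled dNTPs in lysis buffer ± inhibitor, 1 h at 37 °C. Serial five-fold dilutions tested. IC50 is the concentration halving labelled dUTP incorporation.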

Values after ≈ are worked out from the molar mass of the structure shown. Structures can show the parent of a compound that is named as a salt. Bounds are passed on as bounds.

We go through 32 compounds from ChEMBL document CHEMBL3407432, “Fused heterocycles bearing bridgehead nitrogen as potent HIV-1 NNRTIs. Part 3: optimization of [1,2,4]triazolo[1,5-a]pyrimidine core via structure-based and physicochemical property-driven approaches” (Eur J Med Chem, 2015).

Broadly, the EC50 is the concentration at which the effect is half-maximal. By logP is commonly meant a log measure of how a compound divides between an organic and an aqueous phase. A high value points to higher lipophilicity. Usually solubility stands for how much of the substance goes into solution per volume. Low values mean little dissolved substance, high ones much dissolved substance. One may read the IC50 as the midpoint of a concentration-inhibition curve.

Regarding `Cc1cc(C)c(Oc2cc(NC3CCN(Cc4ccccc4C)CC3)nc3ncnn23)c(C)c1`, the EC50 in series [1] was 42 nM; in series [3] it was more than 24000 nM. For the same compound, the selectivity ratio in series [2] is 590; in series [4] it was less than 1.

With `Cc1cc(C)c(Oc2cc(NC3CCN(Cc4ccc(C#N)cc4)CC3)nc3ncnn23)c(C)c1`, the EC50 in series [1] was 20 nM; in series [3], more than 14000 nM. In addition, the selectivity ratio is 689 in series [2] and less than 1 in series [4].

Take `Cc1cc(C)c(Oc2cc(NC3CCN(Cc4ccncc4)CC3)nc3ncnn23)c(C)c1`: the EC50 in series [1] was found to be 17 nM; in series [3], 6400 nM. For the same compound, the selectivity ratio was 2650 in series [2] and 7 in series [4].

On to `Cc1cc(C)c(Oc2cc(NC3CCN(Cc4ccc(S(N)(=O)=O)cc4)CC3)nc3ncnn23)c(C)c1`, for which the EC50 was 27 nM in series [1] and 22000 nM in series [3]. Further, the selectivity ratio in series [2] stood at 1890; in series [4], 2.

Regarding `O=C1Nc2ccc(Cl)cc2[C@@](C#CC2CC2)(C(F)(F)F)O1` [EFAVIRENZ], the EC50 in series [1] turned out to be 6.3 nM.

Consider `Cc1cc(C)c(Oc2cc(NC3CCN(Cc4cccc(C#N)c4)CC3)nc3ncnn23)c(C)c1`, for which the EC50 in series [1] was 19 nM; in series [3], more than 25000 nM. In addition, the selectivity ratio in series [2] was 1320; in series [4], less than 1.

With `COC(=O)c1ccc(NC(=O)CN2CCC(Nc3cc(Oc4c(C)cc(C)cc4C)n4ncnc4n3)CC2)c(Cl)c1`, the EC50 was 277 nM in series [1] and more than 86000 nM in series [3]. Also, the results for the selectivity ratio in series [2] and in series [4] were 315 and less than 1, respectively.

On to `Cc1cc(C)c(Oc2cc(NC3CCN(Cc4ccccc4F)CC3)nc3ncnn23)c(C)c1`, for which the figures for the EC50 in series [1] and in series [3] were 48 nM and more than 25000 nM, respectively. The selectivity ratio in series [2] was 520; in series [4], less than 1.

With `O=c1[nH]cnc2c1ncn2[C@H]1CC[C@@H](CO)O1` [DIDANOSINE], in series [2], the selectivity ratio is more than 9.

`Cc1cc(C)c(Oc2cc(NC3CCN(Cc4ccc(F)cc4)CC3)nc3ncnn23)c(C)c1`: the EC50 is 56 nM in series [1] and more than 24000 nM in series [3]. Moreover, the selectivity ratio in series [2] is 424; in series [4], less than 1.

On to `Cc1cc(C)c(Oc2cc(NC3CCN(CC(=O)Nc4ccc(C(=O)O)cc4Br)CC3)nc3ncnn23)c(C)c1`, for which the figures for the EC50 in series [1] and in series [3] were 2280 nM and more than 89000 nM, respectively. Besides, the selectivity ratio in series [2] was 39; in series [4], less than 1.

Consider `Cc1cc(C)c(Oc2cc(NC3CCN(Cc4ccccc4)CC3)nc3ncnn23)c(C)c1`, for which the EC50 in series [1] is 36 nM; in series [3], more than 25000 nM. The selectivity ratio in series [2] is 708; in series [4], less than 1.

Take `Cc1cc(C#N)cc(C)c1Oc1nc(Nc2ccc(C#N)cc2)nc(N)c1Br` [ETRAVIRINE]: in series [1], the EC50 is 1.8 nM. Further, the logP in series [5] is more than 5. In series [6], this compound gave a solubility at 2 h of less than 1 µg/mL.

With `Cc1cc(C)c(Oc2cc(NC3CCN(Cc4cccc(F)c4)CC3)nc3ncnn23)c(C)c1`, the results for the EC50 in series [1] and in series [3] were 104 nM and not below 39000 nM, respectively. For the same compound, the results for the selectivity ratio in series [2] and in series [4] were not below 238 and not above 1, respectively.

In the case of `Cc1cc(C)c(Oc2cc(NC3CCN(Cc4ccccc4C#N)CC3)nc3ncnn23)c(C)c1`, the figures for the EC50 in series [1] and in series [3] were 77 nM and more than 27000 nM, respectively. In addition, the figures for the selectivity ratio in series [2] and in series [4] were 356 and less than 1, respectively.

As to `Cc1cc(C)c(Oc2cc(NC3CCN(Cc4ccc([N+](=O)[O-])cc4)CC3)nc3ncnn23)c(C)c1`, the figures for the EC50 in series [1] and in series [3] were 35 nM and more than 18000 nM, respectively. In addition, the values for the selectivity ratio in series [2] and in series [4] were 522 and less than 1, respectively.

As to `CC(C)Nc1cccnc1N1CCN(C(=O)c2cc3cc(NS(C)(=O)=O)ccc3[nH]2)CC1` [DELAVIRDINE MESYLATE], the EC50 was 540 nM in series [1] and more than 36000 nM in series [3]. For the same compound, the selectivity ratio was more than 67 in series [2] and 1 in series [4].

Consider `CC(=O)c1ccc(CN2CCC(Nc3cc(Oc4c(C)cc(C)cc4C)n4ncnc4n3)CC2)cc1`, for which the EC50 is 8.7 nM in series [1] and more than 18000 nM in series [3]. Moreover, the selectivity ratio in series [2] is 2060; in series [4] it was less than 1.

For `Cc1cc(C)c(Oc2cc(NC3CCN(Cc4ccc(F)c(F)c4)CC3)nc3ncnn23)c(C)c1`, the EC50 is 67 nM in series [1] and more than 23000 nM in series [3]. The selectivity ratio in series [2] was 346; in series [4] it was less than 1.

Consider `Cc1cc(C)c(Oc2cc(NC3CCN(Cc4ccc(C(N)=O)cc4)CC3)nc3ncnn23)c(C)c1`, for which the EC50 in series [1] was 21 nM; in series [3] it was more than 24000 nM. The selectivity ratio in series [2] is 1180; in series [4], less than 1.

In the case of `Cc1cc(C)c(Oc2cc(NC3CCN(CC4CCCCC4)CC3)nc3ncnn23)c(C)c1`, the results for the EC50 in series [1] and in series [3] were 245 nM and more than 13000 nM, respectively. In addition, the selectivity ratio was 50 in series [2] and less than 1 in series [4].

Turning to `Cc1cc(C)c(Oc2cc(NC3CCN(Cc4cc(F)ccc4F)CC3)nc3ncnn23)c(C)c1`, the results for the EC50 in series [1] and in series [3] were 98 nM and more than 24000 nM, respectively. Further, the selectivity ratio was 243 in series [2] and less than 1 in series [4].

As for `Cc1ccnc2c1NC(=O)c1cccnc1N2C1CC1` [NEVIRAPINE], in series [3], the EC50 was not below 7600 nM.

For the compound `Cc1cc(C)c(Oc2cc(NC3CCN(Cc4ccc(S(C)(=O)=O)cc4)CC3)nc3ncnn23)c(C)c1`, the EC50 in series [1] stood at 8.1 nM; in series [3] it was 13000 nM. In addition, the values for the selectivity ratio in series [2] and in series [4] were 2550 and 2, respectively. Further, in series [7], the IC50 is 500 nM. This compound also gave a logP in series [5] of 1.91. In series [6], this compound had a solubility at 2 h of 10.3 µg/mL (≈ 19.8 µM).

As to `Cc1cc(C)c(Oc2cc(NC3CCN(Cc4c(F)cccc4F)CC3)nc3ncnn23)c(C)c1`, the EC50 in series [1] is 439 nM; in series [3] it was more than 25000 nM. For the same compound, the selectivity ratio in series [2] is 57; in series [4], less than 1.

For `Cc1cc(C)c(Oc2cc(NC3CCN(Cc4ccc(Br)cc4)CC3)nc3ncnn23)c(C)c1`, the EC50 in series [1] is 92 nM; in series [3], more than 30000 nM. Besides, the selectivity ratio in series [2] was 320; in series [4], less than 1.

Take `Cc1cn([C@H]2C[C@H](N=[N+]=[N-])[C@@H](CO)O2)c(=O)[nH]c1=O` [ZIDOVUDINE]: in series [3], the EC50 worked out at 10 nM.

For the compound `Cc1cc(C)c(Oc2cc(NC3CCN(Cc4ccc(F)cc4F)CC3)nc3ncnn23)c(C)c1`, the EC50 in series [1] is 90 nM; in series [3], more than 23000 nM. Besides, the values for the selectivity ratio in series [2] and in series [4] were 255 and less than 1, respectively.

`Nc1ccn([C@@H]2CS[C@H](CO)O2)c(=O)n1` [LAMIVUDINE]: the selectivity ratio in series [2] is more than 39.

In the case of `COC(=O)c1ccc(CN2CCC(Nc3cc(Oc4c(C)cc(C)cc4C)n4ncnc4n3)CC2)cc1`, the EC50 in series [1] is 15 nM; in series [3], more than 10000 nM. Further, the selectivity ratio is 686 in series [2] and less than 1 in series [4].

Regarding `Cc1ccc(CN2CCC(Nc3cc(Oc4c(C)cc(C)cc4C)n4ncnc4n3)CC2)cc1`, the EC50 in series [1] is 72 nM; in series [3], more than 49000 nM. Besides, the selectivity ratio is 679 in series [2] and less than 1 in series [4].

Consider `Cc1cc(C)c(Oc2cc(NC3CCN(Cc4cccc(Cl)c4)CC3)nc3ncnn23)c(C)c1`, for which the EC50 in series [1] was 12 nM; in series [3], more than 20000 nM. The selectivity ratio in series [2] was 1640; in series [4], less than 1.
